Data set [1] in a line: Multidrug resistance reversal activity in human KB/VCR cells assessed as reduction in vinblastine IC50 at 25 uM incubated for 72 hrs by sulforhodamine B assay relative to untreated control. In kind it is functional. The gist of the method:
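KB/VCR cells seeded 24 h, then given vinblastine serial dilutions (0.125–1 μM) with or without 25 μM sample for 72 h at 37 °C, 5% CO2. Cells fixed in 10% TCA (4 °C, 1 h), stained 15 min with 0.4% SRB in 1% HOAc, dye dissolved in 10 mM Tris base, A510 read. Fold reversal = IC50 of drug alone / IC50 with sample.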
On the technique in general: Sulforhodamine B stains cellular protein and so reports cell mass.

Data set [2] in a line: Toxicity against human KB/VCR cells assessed as inhibition of cell growth at 25 uM incubated for 72 hrs by sulforhodamine B assay. In kind it is cell-based. The following applies: read-out: GI.

The source of these data is ChEMBL document CHEMBL3351612, “Merremins A-G, resin glycosides from Merremia hederacea with multidrug resistance reversal activity” (J Nat Prod, 2014).

Turning to `CCCCC[C@H]1CCCCCCCCCC(=O)O[C@H]2[C@H](O[C@H]3[C@H](O1)O[C@H](C)[C@H](O)[C@@H]3OC(C)=O)O[C@@H](C)[C@H](O[C@@H]1O[C@@H](C)[C@H](O[C@@H]3O[C@@H](C)[C@H](OC(=O)[C@@H](C)CC)[C@@H](O)[C@H]3O)[C@@H](O[C@@H]3O[C@H](CO)[C@@H](O)[C@H](O)[C@H]3O)[C@H]1OC(=O)[C@@H](C)CC)[C@H]2O`, in data set [1], the “Ratio IC50” value is 2.3. The inhibition at 72 h, 25 µM in data set [2] was 0.91%.
On to `CCCCCCCC(=O)O[C@H]1[C@H](O[C@@H]2[C@@H](O)[C@H]3OC(=O)CCCCCCCCC[C@H](CCCCC)O[C@@H]4O[C@H](C)[C@H](OC(C)=O)[C@H](O)[C@H]4O[C@@H]3O[C@H]2C)O[C@@H](C)[C@H](O[C@@H]2O[C@@H](C)[C@H](OC(=O)[C@@H](C)CC)[C@@H](O)[C@H]2O)[C@H]1O[C@@H]1O[C@H](CO)[C@@H](O)[C@H](O)[C@H]1O`, for which the inhibition at 72 h, 25 µM in data set [2] turned out to be 93.8%.
`CCCCC[C@H]1CCCCCCCCCC(=O)O[C@H]2[C@H](O[C@H]3[C@H](O1)O[C@H](C)[C@H](OC(C)=O)[C@@H]3O)O[C@@H](C)[C@H](O[C@@H]1O[C@@H](C)[C@H](O[C@@H]3O[C@@H](C)[C@H](OC(=O)[C@@H](C)CC)[C@@H](O)[C@H]3O)[C@@H](O[C@@H]3O[C@H](CO)[C@@H](O)[C@H](O)[C@H]3O)[C@H]1OC(=O)[C@@H](C)CC)[C@H]2O`: the inhibition at 72 h, 25 µM in data set [2] turned out to be 97.8%.
For the molecule `CCCCCCCCCC(=O)O[C@H]1[C@H](O[C@@H]2[C@@H](O)[C@H]3OC(=O)CCCCCCCCC[C@H](CCCCC)O[C@@H]4O[C@H](C)[C@H](OC(C)=O)[C@H](O)[C@H]4O[C@@H]3O[C@H]2C)O[C@@H](C)[C@H](O[C@@H]2O[C@@H](C)[C@H](OC(=O)[C@@H](C)CC)[C@@H](O)[C@H]2O)[C@H]1O[C@@H]1O[C@H](CO)[C@@H](O)[C@H](O)[C@H]1O`, the inhibition at 72 h, 25 µM in data set [2] was determined as 96.6%.
Take `CCCCC[C@H]1CCCCCCCCCC(=O)O[C@H]2[C@@H](O)[C@H](O[C@H]3[C@H](O1)O[C@H](C)[C@H](O)[C@@H]3O)O[C@@H](C)[C@@H]2O[C@@H]1O[C@@H](C)[C@H](O[C@@H]2O[C@@H](C)[C@H](O)[C@@H](O)[C@H]2O)[C@@H](O[C@@H]2O[C@H](CO)[C@@H](O)[C@H](O)[C@H]2O)[C@H]1OC(=O)[C@@H](C)CC`: the “Ratio IC50” value in data set [1] is given as 15.8. Further, the inhibition at 72 h, 25 µM in data set [2] is -0.08%.
With `CCCCC[C@@H](CCCCCCCCCC(=O)OC)O[C@@H]1O[C@H](C)[C@H](O)[C@H](O)[C@H]1O[C@@H]1O[C@@H](C)[C@H](O[C@@H]2O[C@@H](C)[C@H](O[C@@H]3O[C@@H](C)[C@H](OC(=O)[C@@H](C)CC)[C@@H](O)[C@H]3O)[C@@H](O[C@@H]3O[C@H](CO)[C@@H](O)[C@H](O)[C@H]3O)[C@H]2O)[C@@H](O)[C@H]1O`, the “Ratio IC50” value in data set [1] is recorded as 2.5. For the same molecule, in data set [2], the inhibition at 72 h, 25 µM was found to be 0.23%.
For `CCCCCCCCCC(=O)O[C@H]1[C@H](O[C@@H]2[C@@H](O)[C@H]3OC(=O)CCCCCCCCC[C@H](CCCCC)O[C@@H]4O[C@H](C)[C@H](O)[C@H](O)[C@H]4O[C@@H]3O[C@H]2C)O[C@@H](C)[C@H](O[C@@H]2O[C@@H](C)[C@H](OC(=O)[C@@H](C)CC)[C@@H](O)[C@H]2O)[C@H]1O[C@@H]1O[C@H](CO)[C@@H](O)[C@H](O)[C@H]1O`, in data set [2], the inhibition at 72 h, 25 µM turned out to be 96.7%.
Same read-out and setting: for `CCCCC[C@H]1CCCCCCCCCC(=O)O[C@H]2[C@@H](O)[C@H](O[C@H]3[C@H](O1)O[C@H](C)[C@H](O)[C@@H]3O)O[C@@H](C)[C@@H]2O[C@@H]1O[C@@H](C)[C@H](O[C@@H]2O[C@@H](C)[C@H](OC(=O)[C@@H](C)CC)[C@@H](OC(=O)/C=C/c3ccccc3)[C@H]2O)[C@@H](O[C@@H]2O[C@H](CO)[C@@H](O)[C@H](O)[C@H]2O)[C@H]1OC(=O)[C@@H](C)CC` the value was 91.1%.
For the molecule `CCCCC[C@H]1CCCCCCCCCC(=O)O[C@H]2[C@H](O[C@H]3[C@H](O1)O[C@H](C)[C@H](O)[C@@H]3O)O[C@@H](C)[C@H](O[C@@H]1O[C@@H](C)[C@H](O[C@@H]3O[C@@H](C)[C@H](OC(=O)[C@@H](C)CC)[C@@H](O)[C@H]3O)[C@@H](O[C@@H]3O[C@H](CO)[C@@H](O)[C@H](O)[C@H]3O)[C@H]1OC(=O)[C@@H](C)CC)[C@H]2O` [MURUCOIDIN IV], the inhibition at 72 h, 25 µM in data set [2] was 97.5%.
As for `CCCCC[C@H]1CCCCCCCCCC(=O)O[C@H]2[C@@H](O)[C@H](O[C@H]3[C@H](O1)O[C@H](C)[C@H](O)[C@@H]3O)O[C@@H](C)[C@@H]2O[C@@H]1O[C@@H](C)[C@H](O[C@@H]2O[C@@H](C)[C@H](OC(=O)[C@@H](C)CC)[C@@H](O)[C@H]2O)[C@@H](O[C@@H]2O[C@H](CO)[C@@H](O)[C@H](O)[C@H]2O)[C@H]1OC(=O)[C@@H](C)CC` [MURUCOIDIN V], the “Ratio IC50” value in data set [1] is given as 142.5. In addition, the inhibition at 72 h, 25 µM in data set [2] turned out to be 7.72%.
